These entries were drawn from the full list.
PGC1a Ac signal: raises PGC1a acetylation signal in U2OS cells; U2OS PGC1a acetylation AlphaScreen, overnight; activation, % at 15.6 µM; hit rate 0.21% among 350,000; AID 651723;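 active means every replicate reaching activation of at least 50%, whatever the mean replicate activation; inconclusive means replicates that disagree or another doubt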;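 further: hits raise the AlphaScreen acetylation signal above neutral controls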
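System: Flag-PGC1a/GCN5 U2OS cells | Quantity: 7000 cells/well | Times: Overnight compound treatment, 37 °C | Measured by: AlphaScreen proximity luminescence, anti-acetyl-lysine antibody | Dosing: One concentration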
Hep G6PC suppr: PGC-1a acetylation activator altering hepatocyte G6PC expression; 240 tested, under 10 active; G6PC suppression (normalized activity, % of positive control; higher = more suppression), % at 26 µM; primary mouse hepatocytes, G6PC mRNA qPCR, forskolin; shares compounds with PGC1a Ac signal;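 active means dose curves showing G6PC suppression whose half-maximal dose is at most twice the top valid dose; inconclusive means flat curves with moderate negative activity, or unreliable fits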;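 further: G6PC expression relative to GAPDH housekeeping gene as delta delta Ct; 0% = median of neutral control wells and 100% = median of positive control wells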
Hep PCK1 suppr: hepatocyte PCK1 expression change via PGC-1a acetylation activation; shares compounds with PGC1a Ac signal; primary mouse hepatocytes, PCK1 mRNA qPCR, forskolin-stimulated; PCK1 expression decrease, unspecified at 26 µM; 230 tested, under 10 active; AID 743465;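 active means compounds lowering PCK1 expression whose fitted half-maximal concentration is at most twice the top tested dose; inconclusive means flat fit with moderate opposite-direction effect, or poor fit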;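 further: values are delta delta Ct of PCK1 relative to GAPDH; higher delta delta Ct means lower PCK1 expression so positive values indicate hits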
PGC1a hep suppr: PGC-1a acetylation activators affecting PGC-1a expression in hepatocytes | 240 tested, under 10 active | max activity (PGC-1a expression decrease), % | primary mouse hepatocytes, PGC-1a mRNA qPCR, forskolin; top dose 26 µM | shares compounds with PGC1a Ac signal;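 active means compound lowering PGC-1a expression with fitted half-maximal concentration at most twice its top tested dose; inconclusive means flat curve with moderate opposite-direction effect, or poor fit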;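 further: 0% = neutral control wells median and 100% = positive control wells median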
Numbers without * were called inactive; ? = inconclusive; . = not tested or not shown.

SMILES | PGC1a Ac signal | Hep PCK1 suppr | PGC1a hep suppr | others
C[C@H]1CN([C@@H](C)CO)C(=O)CCCn2nncc2CO[C@@H]1CN(C)C(=O)Nc1ccccc1 | -50 | . | .
CCN(CC)c1ccc(NC2=C(Cl)C(=O)c3ccccc3C2=O)cc1 | -68 | . | .
CC(=O)c1c(N2CCOCC2)nc(=O)n(-c2ccccc2)c1C | -44 | . | .
CC1(C)CC(=O)C(N=Nc2cc(Cl)c(Cl)c(Cl)c2)=C(O)C1 | -48 | . | .
COc1ccc(C(C)(O)c2nc(-c3ccc(S(C)(=O)=O)cc3)cs2)cc1 (configuration not stated) | ? | 16 | 49 | Hep G6PC suppr=-43
COc1ccc(S(=O)(=O)N(C)C[C@@H]2Oc3ccc(NS(=O)(=O)c4cn(C)cn4)cc3C(=O)N([C@H](C)CO)C[C@@H]2C)cc1 | -53 | . | .
CCOC(=O)C1CCCN(S(=O)(=O)c2ccc3c(c2)NC(=O)CO3)C1 (configuration not stated) | 92* | . | ? | Hep G6PC suppr=-23
Cc1cc2c(cc1S(=O)(=O)N1CCc3ccccc31)NC(=O)CO2 | ? | 19 | 15
CN(C)c1ccc(Sc2ccc3nc(N)nc(N)c3c2)cc1 | -46 | . | .
Cc1ccc(S(=O)(=O)Nc2ccc3c(c2)C(=O)N([C@H](C)CO)C[C@@H](C)[C@@H](CN(C)C(=O)NC(C)C)OCCCC[C@H](C)O3)cc1 | -53 | . | .
COc1cc(O)c(C(CC(=O)N2CCOCC2)c2ccc(N(C)C)cc2)c(OC)c1 (configuration not stated) | -49 | . | .
Cc1cc(=O)[nH]c(NN=Cc2cc(Br)ccc2O)n1 | -50 | . | .
Cc1ccc2c(CN(Cc3ccccc3)Cc3ccccc3)cc(=O)oc2c1 | ? | 62 | 75
CN1Cc2c(N3CCOCC3)nc3sc(C(=O)c4ccc(Br)cc4)c(N)c3c2CC1(C)C | 83* | 208 | 48 | Hep G6PC suppr=235
O=C(NCc1ccc(Cl)cc1)C1CCC(CNc2c(N3CCCC3)c(=O)c2=O)CC1 (configuration not stated) | -43 | 43 | 44 | Hep G6PC suppr=7

Assay outcomes as filed in PubChem BioAssay.
